Measured values reported in ChEMBL document CHEMBL1150790, “Biochemical characterization of PER-2 and genetic environment of blaPER-2” (Antimicrob Agents Chemother, 2007).
≈ marks a conversion by molar mass, not a printed value.

Tests used:
Escherichia coli [1] = assay: Antimicrobial activity against Escherichia coli 33587-TC9 by agar dilution method; format: functional
Method in brief: (§1)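 MICs were determined by agar dilution following CLSI guidelines, with inoculum applied by a Steers multipoint inoculator.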

Escherichia coli [2] = assay: Antimicrobial activity against Escherichia coli CAG12177 by agar dilution method; format: functional; method in brief: as §1
[3] = biological target: T1, PER-2 beta-lactamase (Citrobacter freundii) (UniProt A2RP81); assay: Ratio of Kcat to Km of Citrobacter freundii PER2 beta lactamase relative to cephalothin
T1 sequence (whole entry): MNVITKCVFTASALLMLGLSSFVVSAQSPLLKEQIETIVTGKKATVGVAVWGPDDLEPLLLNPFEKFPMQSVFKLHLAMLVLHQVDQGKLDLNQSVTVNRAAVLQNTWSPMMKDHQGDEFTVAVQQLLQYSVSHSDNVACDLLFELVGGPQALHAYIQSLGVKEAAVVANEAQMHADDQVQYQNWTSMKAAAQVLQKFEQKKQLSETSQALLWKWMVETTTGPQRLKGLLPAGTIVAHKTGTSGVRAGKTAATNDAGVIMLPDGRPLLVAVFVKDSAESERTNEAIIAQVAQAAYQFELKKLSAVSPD
Method in brief: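 Purified recombinant PER-2 (E. coli BL21(DE3) expression, Q-Sepharose purification) was assayed spectrophotometrically at 30°C in 500 μl. kcat and Km came from initial steady-state rates.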

Citrobacter freundii = assay: Antimicrobial activity against Citrobacter freundii 33587 isolate by agar dilution method; format: functional; method in brief: as §1
PER-2 beta-lactamase = biological target: T2, PER-2 beta-lactamase (Citrobacter freundii, UniProt A2RP81); assay: Inhibition of Citrobacter freundii PER2 beta lactamase
T2 sequence (A2RP81 whole entry): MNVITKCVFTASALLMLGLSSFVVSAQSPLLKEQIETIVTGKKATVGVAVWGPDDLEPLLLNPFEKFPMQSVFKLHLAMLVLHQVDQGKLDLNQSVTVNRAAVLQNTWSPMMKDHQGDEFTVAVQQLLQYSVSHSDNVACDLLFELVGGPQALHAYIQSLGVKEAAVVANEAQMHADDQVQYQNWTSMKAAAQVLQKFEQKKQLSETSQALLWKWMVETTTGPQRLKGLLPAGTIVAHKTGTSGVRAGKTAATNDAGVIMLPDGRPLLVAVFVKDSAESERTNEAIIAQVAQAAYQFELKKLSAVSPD
Method in brief: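 Purified recombinant PER-2 was incubated with the drug plus 100 μM nitrocefin as reporter substrate in 500 μl at 30°C. Residual enzyme activity was read spectrophotometrically. Apparent Km values were derived as competitive inhibitor constants (Ki).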

| SMILES | MIC (Escherichia coli [1]) [µg/mL] | MIC (Escherichia coli [2]) [µg/mL] | Activity [3] [%] | MIC (Citrobacter freundii) [µg/mL] | Ki (PER-2 beta-lactamase) [nM] |
| --- | --- | --- | --- | --- | --- |
| CO/N=C(\C(=O)N[C@@H]1C(=O)N2C(C(=O)[O-])=C(C[N+]3(C)CCCC3)CS[C@H]12)c1csc(N)n1 | 8 (≈ 16.6 µM) | ≤ 0.063 | 3 | 16 (≈ 33.3 µM) |  |
| CC1(C)S[C@@H]2[C@H](NC(=O)Cc3ccccc3)C(=O)N2[C@H]1C(=O)O |  |  | 18 |  |  |
| CCN1CCN(C(=O)N[C@@H](C(=O)N[C@@H]2C(=O)N3C(C(=O)O)=C(CSc4nnnn4C)CS[C@H]23)c2ccc(O)cc2)C(=O)C1=O |  |  | 15 |  |  |
| CO/N=C(\C(=O)N[C@@H]1C(=O)N2C(C(=O)O)=C(COC(N)=O)CS[C@H]12)c1ccco1 |  |  | 45 |  |  |
| O=C(Cc1cccs1)N[C@@H]1C(=O)N2C(C(=O)O)=C(/C=C/c3ccc([N+](=O)[O-])cc3[N+](=O)[O-])CS[C@H]12 |  |  | 224 |  |  |
| CC1(C)S[C@@H]2[C@H](NC(=O)[C@H](N)c3ccccc3)C(=O)N2[C@H]1C(=O)O [AMPICILLIN] | > 512 | 0.25 (≈ 0.715 µM) | 49 | > 512 |  |
| C[C@H]1[C@H](NC(=O)/C(=N\OC(C)(C)C(=O)O)c2csc(N)n2)C(=O)N1S(=O)(=O)O [AZTREONAM] | 256 (≈ 588 µM) | ≤ 0.016 | 18 | 256 (≈ 588 µM) | 2000 |
| CO/N=C(\C(=O)N[C@@H]1C(=O)N2C(C(=O)O)=C(COC(C)=O)CS[C@H]12)c1csc(N)n1 [CEFOTAXIME] | 64 (≈ 141 µM) | ≤ 0.063 | 113 | 64 (≈ 141 µM) |  |
| CO[C@@]1(NC(=O)Cc2cccs2)C(=O)N2C(C(=O)O)=C(COC(N)=O)CS[C@@H]21 [CEFOXITIN] | 0.125 (≈ 0.292 µM) | ≤ 0.063 | 18 | 1 (≈ 2.34 µM) | 140 |
